Measurements: ChEMBL document CHEMBL1130297, “Synthesis of 5,6-dihydro-4-hydroxy-2-pyrones as HIV-1 protease inhibitors: the profound effect of polarity on antiviral activity” (J Med Chem, 1997)

Legend:
[1] = Cytotoxicity in CEM cells in the absence of virus; type: cell-based; details: human, CEM (CCRF-CEM) cells; read-out: TC50 (the source's name)
Summary of the method: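 Toxicity read in uninfected CEM cells (no virus present), run alongside the cellular antiviral protocol. Reported as TC50.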

CCRF-CEM = assay: Antiviral activity in HIV infected CEM cells.; type: functional, cell-based; details: Homo sapiens
Summary of the method: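 Cytopathic-effect protection assay in HIV-infected CEM cells by a standard protocol. EC50 taken as the concentration at which 50% of cells are protected from cytopathic effects.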

[2] = target: Human immunodeficiency virus type 1 protease (Human immunodeficiency virus 1, UniProt Q72874); assay: In vitro inhibition activity against HIV-1 protease.
Summary of the method: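 HIV-1 protease inhibition read by HPLC assay at pH 6.2, modified from an earlier method. Buffer: 1.0 mM dithiothreitol, 80 mM MES, 160 mM NaCl, 1.0 mM EDTA, 0.1% polyethylene glycol (MW 8000). Final protease concentration 1.5 nM. IC50 values reported.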

With `Cc1ccc(C(C)(C)C)c(SC2=C(O)OC(CCc3ccccc3)(c3ccc(OCCO)cc3)CC2=O)c1` (stereo not drawn) the CC50 [1] was 23 µM, the EC50 (CCRF-CEM) was 9.4 µM and the IC50 [2] was 0.012 µM.
`Cc1cc(SC2=C(O)OC(CCc3ccc(O)cc3)(c3ccccc3)CC2=O)c(C(C)(C)C)cc1CO` (stereo not drawn) showed a CC50 [1] of over 100 µM, an EC50 (CCRF-CEM) of 4.7 µM and an IC50 [2] of 0.0017 µM.
Compound `Cc1cc(SC2=C(O)OC(CCc3ccc(N)cc3)(C3CCCCC3)CC2=O)c(C(C)(C)C)cc1CO` (stereo not drawn) has a CC50 [1] of 80 µM, an EC50 (CCRF-CEM) of 1.4 µM and an IC50 [2] of 0.0032 µM.
Compound `Cc1ccc(C(C)(C)C)c(SC2=C(O)OC(CCc3ccc(O)cc3)(c3ccccc3)CC2=O)c1` (stereo not drawn) has a CC50 [1] of 69 µM, an EC50 (CCRF-CEM) of over 69 µM and an IC50 [2] of 0.011 µM.
Compound `COc1ccc(C2(CCc3ccc(O)cc3)CC(=O)C(Sc3cc(C)c(CO)cc3C(C)(C)C)=C(O)O2)cc1` (stereo not drawn) has a CC50 [1] of over 100 µM and an EC50 (CCRF-CEM) of 2 µM.
In the case of `Cc1cc(SC2=C(O)OC(CCc3ccc(O)cc3)(c3ccc(O)cc3)CC2=O)c(C(C)(C)C)cc1CO` (stereo not drawn), the CC50 [1] is reported as 21 µM, the EC50 (CCRF-CEM) is reported as over 21 µM and the IC50 [2] is reported as 0.12 µM.
Work on `COCc1cc(C(C)(C)C)c(SC2=C(O)OC(CCc3ccccc3)(c3ccc(OCCO)cc3)CC2=O)cc1C` (stereo not drawn) yielded a CC50 [1] of 18 µM, an EC50 (CCRF-CEM) of over 18 µM and an IC50 [2] of 0.0045 µM.
Work on `Cc1cc(SC2=C(O)OC(C)(CCc3ccc(O)cc3)CC2=O)c(C(C)(C)C)cc1CO` (stereo not drawn) yielded a CC50 [1] of over 100 µM, an EC50 (CCRF-CEM) of 2.5 µM and an IC50 [2] of 0.0043 µM.
In the case of `Cc1cc(SC2=C(O)OC(CCc3cccc(N)c3)(c3ccccc3)CC2=O)c(C(C)(C)C)cc1CO` (stereo not drawn), the CC50 [1] is reported as 23 µM, the EC50 (CCRF-CEM) is reported as 3.1 µM and the IC50 [2] is reported as 0.004 µM.
For `Cc1cc(SC2=C(O)OC(CCc3ccccc3)(c3ccc(OCCO)cc3)CC2=O)c(C(C)(C)C)cc1O` (stereo not drawn), the CC50 [1] was 27 µM, the EC50 (CCRF-CEM) was 4.2 µM and the IC50 [2] was 0.0037 µM.
In the case of `Cc1ccc(C(C)(C)C)c(SC2=C(O)OC(CCc3ccc(N)cc3)(c3ccccc3)CC2=O)c1` (stereo not drawn), the CC50 [1] is reported as 54 µM, the EC50 (CCRF-CEM) is reported as over 54 µM and the IC50 [2] is reported as 0.024 µM.
Compound `Cc1cc(SC2=C(O)OC(CCc3cccc(O)c3)(c3ccccc3)CC2=O)c(C(C)(C)C)cc1CO` (stereo not drawn) has a CC50 [1] of over 100 µM, an EC50 (CCRF-CEM) of 6.1 µM and an IC50 [2] of 0.0025 µM.
In the case of `Cc1cc(SC2=C(O)OC(CCc3ccc(N)cc3)(c3ccccc3)CC2=O)c(C(C)(C)C)cc1CO` (stereo not drawn), the CC50 [1] is reported as 94 µM, the EC50 (CCRF-CEM) is reported as 3.7 µM and the IC50 [2] is reported as 0.0031 µM.
For `Cc1cc(SC2=C(O)OC(CCc3ccc(O)cc3)(C(C)C)CC2=O)c(C(C)(C)C)cc1CO` (stereo not drawn), the CC50 [1] was over 100 µM, the EC50 (CCRF-CEM) was 0.6 µM and the IC50 [2] was 0.0036 µM.
`Cc1ccc(C(C)(C)C)c(SC2=C(O)OC(CCc3ccccc3)(c3ccc(O)cc3)CC2=O)c1` (stereo not drawn) gave a CC50 [1] of 23 µM, an EC50 (CCRF-CEM) of over 23 µM and an IC50 [2] of 0.04 µM.
For `Cc1cc(SC2=C(O)OC(CCc3ccccc3)(c3ccccc3)CC2=O)c(C(C)(C)C)cc1CO` (stereo not drawn), the CC50 [1] was 66 µM, the EC50 (CCRF-CEM) was 2.5 µM and the IC50 [2] was 0.0066 µM.
In the case of `COc1cc(C(C)(C)C)c(SC2=C(O)OC(CCc3ccccc3)(c3ccccc3)CC2=O)cc1C` (stereo not drawn), the CC50 [1] is reported as 33 µM, the EC50 (CCRF-CEM) is reported as over 33 µM and the IC50 [2] is reported as 0.015 µM.
Work on `Cc1ccc(C(C)(C)C)c(SC2=C(O)OC(CCc3ccccc3)(c3ccc(N)cc3)CC2=O)c1` (stereo not drawn) yielded a CC50 [1] of 67 µM, an EC50 (CCRF-CEM) of over 67 µM and an IC50 [2] of 0.032 µM.
`Cc1cc(SC2=C(O)OC(CCc3ccc(O)cc3)(C3CCCCC3)CC2=O)c(C(C)(C)C)cc1CO` (stereo not drawn) gave a CC50 [1] of 75 µM, an EC50 (CCRF-CEM) of 0.5 µM and an IC50 [2] of 0.0041 µM.
For `Cc1cc(SC2=C(O)OC(CCc3ccccc3)(c3ccc(OCCO)cc3)CC2=O)c(C(C)(C)C)cc1OCCO` (stereo not drawn), the CC50 [1] was 25 µM, the EC50 (CCRF-CEM) was 1.8 µM and the IC50 [2] was 0.0064 µM.
Work on `Cc1cc(SC2=C(O)OC(CCc3ccccc3)(c3ccccc3)CC2=O)c(C(C)(C)C)cc1OCCO` (stereo not drawn) yielded a CC50 [1] of 20 µM, an EC50 (CCRF-CEM) of over 20 µM and an IC50 [2] of 0.0068 µM.
Work on `Cc1cc(SC2=C(O)OC(CCc3ccccc3)(c3ccc(OCCO)cc3)CC2=O)c(C(C)(C)C)cc1CO` (stereo not drawn) yielded a CC50 [1] of 67 µM, an EC50 (CCRF-CEM) of 4.2 µM and an IC50 [2] of 0.0014 µM.
In the case of `Cc1cc(SC2=C(O)OC(CCc3ccccc3)(c3ccccc3)CC2=O)c(C(C)(C)C)cc1O` (stereo not drawn), the CC50 [1] is reported as 23 µM, the EC50 (CCRF-CEM) is reported as over 23 µM and the IC50 [2] is reported as 0.033 µM.
Work on `Cc1ccc(C(C)(C)C)c(SC2=C(O)OC(CCc3ccccc3)(c3ccccc3)CC2=O)c1` (stereo not drawn) yielded a CC50 [1] of 55 µM and an EC50 (CCRF-CEM) of over 55 µM.
Work on `Cc1cc(SC2=C(O)OC(CCc3ccc(N)cc3)(C(C)C)CC2=O)c(C(C)(C)C)cc1CO` (stereo not drawn) yielded a CC50 [1] of over 100 µM, an EC50 (CCRF-CEM) of 0.5 µM and an IC50 [2] of 0.0027 µM.
